Key:
Cavia porcellus [1] = test: Inhibition of increase in specific airway resistance by antigen inhalation in conscious guinea pigs (10 mg/kg); format: functional
Procedure, shortened: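 Conscious guinea pigs given compound po 1 h before antigen inhalation; increase in specific airway resistance measured; percent inhibition as mean ± SEM, n = 4–11 animals/group; Student's t-test versus control.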

Prostacyclin receptor = Prostacyclin receptor (Homo sapiens, UniProt P43119); test: Inhibition of cAMP formation by carbacyclin in Prostaglandin I2 receptor (IP) assay; format: functional
Procedure, shortened: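 Platelets (human) preincubated 10 min at 37 °C with graded compound levels plus IBMX, then exposed 2 min to 0.1 μM carbacyclin; cAMP formation inhibition read out; IC50 is mean of two or three measurements.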

Cavia porcellus [2] = species on record: Cavia porcellus; test: Effect on PGD2-induced increase in vascular permeability in conjunctiva of normal guinea pigs; format: functional
Procedure, shortened: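 Normal guinea pigs; conjunctival microvascular permeability increase induced by topical 0.1% PGD2; dose producing 50% inhibition derived from dose–response data, n = 3–10 animals per point.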

Thromboxane A2 receptor = molecular target: T1, Thromboxane A2 receptor (Homo sapiens, UniProt P21731); test: Inhibition of [3H]- (+)-S-145 specific binding to human platelet membranes in TXA2 receptor (TP) assay
T1 sequence (P21731 whole entry): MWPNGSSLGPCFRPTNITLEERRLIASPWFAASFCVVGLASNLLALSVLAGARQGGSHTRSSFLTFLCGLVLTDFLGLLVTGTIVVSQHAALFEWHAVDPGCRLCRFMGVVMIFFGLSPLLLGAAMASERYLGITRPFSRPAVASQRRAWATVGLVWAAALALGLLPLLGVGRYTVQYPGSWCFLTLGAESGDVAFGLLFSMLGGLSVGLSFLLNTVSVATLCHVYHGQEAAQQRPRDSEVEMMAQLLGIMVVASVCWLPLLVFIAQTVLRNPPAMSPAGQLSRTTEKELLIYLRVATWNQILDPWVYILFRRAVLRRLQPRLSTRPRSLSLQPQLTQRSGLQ
Procedure, shortened: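 Membranes from human platelets incubated 60 min at room temperature with 2 nM [3H](+)-S-145 plus graded compound concentrations; specific binding inhibition gives IC50.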

[3] = molecular target: T2, Prostaglandin D2 receptor (Homo sapiens, UniProt Q13258); test: Inhibition of cAMP formation evoked by the prostaglandin D2 receptor in human platelets; format: functional
T2 sequence (Q13258 whole entry): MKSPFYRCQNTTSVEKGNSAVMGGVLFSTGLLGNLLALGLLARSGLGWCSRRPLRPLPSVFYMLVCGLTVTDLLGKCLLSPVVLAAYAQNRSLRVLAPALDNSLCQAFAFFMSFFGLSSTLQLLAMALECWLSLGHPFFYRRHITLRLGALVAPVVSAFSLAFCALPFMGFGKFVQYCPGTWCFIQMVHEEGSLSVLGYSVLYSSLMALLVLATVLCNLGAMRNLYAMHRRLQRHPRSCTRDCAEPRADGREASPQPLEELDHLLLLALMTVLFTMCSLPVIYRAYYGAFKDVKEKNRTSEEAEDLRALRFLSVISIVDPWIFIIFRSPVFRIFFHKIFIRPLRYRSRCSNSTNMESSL
Procedure, shortened: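 Human platelets preincubated 10 min at 37 °C with graded compound concentrations in presence of IBMX, then stimulated 2 min with 0.1 μM PGD2; inhibition of cAMP formation measured, IC50 derived.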

Cavia porcellus [4] = species on record: Cavia porcellus; test: Effect on antigen-induced increase in vascular permeability in conjunctiva of guinea pig which actively sensitized with ovalbumin; format: functional
Procedure, shortened: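 Guinea pigs actively sensitized with ovalbumin, challenged conjunctivally with antigen; increase in conjunctival microvascular permeability measured; ED50 from dose–response data, n = 3–10 animals per point.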

Cavia porcellus [5] = species on record: Cavia porcellus; test: Dose required to inhibit 50% of antigen-induced increase in intranasal pressure; format: functional; details: po
Procedure, shortened: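 Oral dosing of actively sensitized guinea pigs 1 h before antigen challenge; rise in intranasal pressure recorded; dose giving 50% inhibition taken from dose–response data, n = 5–10 animals per point.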

Cavia porcellus [6] = test: Inhibition of antigen-induced increase in intranasal pressure in actively sensitized guinea pigs at 1 mg/kg (iv); format: functional
Procedure, shortened: (§1)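 Actively sensitized guinea pigs; compound given iv 10 min before antigen challenge; antigen-induced rise in intranasal pressure measured, percent inhibition reported as mean ± SEM, n = 5–10/group; Student's t-test versus control.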

[7] = molecular target: T2, Prostaglandin D2 receptor; test: Inhibition of [3H]PGD-2 specific binding to Prostaglandin D2 receptor from human platelet membranes
Procedure, shortened: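 Human platelet membranes incubated 60 min at 4 °C with 5 nM [3H]PGD2 and graded test compound concentrations; inhibition of specific binding measured, IC50 derived.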

Cavia porcellus [8] = test: Inhibition of antigen-induced increase in intranasal pressure in actively sensitized guinea pigs at 3 mg/kg (iv); format: functional; procedure, shortened: as §1

Chain of Prostacyclin receptor (P43119 whole entry): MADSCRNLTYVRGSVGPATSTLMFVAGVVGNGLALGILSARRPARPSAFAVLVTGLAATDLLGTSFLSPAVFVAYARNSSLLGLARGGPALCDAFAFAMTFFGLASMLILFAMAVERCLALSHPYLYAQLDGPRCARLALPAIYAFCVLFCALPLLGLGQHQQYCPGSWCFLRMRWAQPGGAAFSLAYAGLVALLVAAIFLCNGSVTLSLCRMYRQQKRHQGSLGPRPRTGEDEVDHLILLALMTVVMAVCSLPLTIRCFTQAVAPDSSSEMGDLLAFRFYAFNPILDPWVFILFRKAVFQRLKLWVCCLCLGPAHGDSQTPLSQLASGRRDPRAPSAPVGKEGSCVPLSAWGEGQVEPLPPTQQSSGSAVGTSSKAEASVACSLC

IC50 (Prostacyclin receptor) [µM]	IC50 (Thromboxane A2 receptor) [nM]	IC50 [3] [nM]	IC50 [7] [nM]	Structure (SMILES)	Inhibition (Cavia porcellus [1]) [%]	ED50 (Cavia porcellus [2]) [mg/kg]	ED50 (Cavia porcellus [4]) [mg/kg]	ED50 (Cavia porcellus [5]) [mg/kg]	inhibition in vivo at 1 mg/kg (Cavia porcellus [6]) [%]	inhibition in vivo at 3 mg/kg (Cavia porcellus [8]) [%]
> 10	96	1		CC1(C)[C@H]2C[C@H](C/C=C\CCCC(=O)O)[C@@H](NC(=O)c3csc4ccc(O)cc34)[C@@H]1C2	70	0.12	2	2.1	78	
7.5	270	220	32	CC1(C)[C@H]2C[C@H](C/C=C\CCCC(=O)O)[C@@H](NC(=O)c3ccc4oc5ccccc5c4c3)[C@@H]1C2						
> 10	210	5.6		CC1(C)[C@H]2C[C@H](C/C=C\CCCC(=O)O)[C@@H](NC(=O)c3cccc4ccsc34)[C@@H]1C2						
1.5	1700	70		O=C(O)CCC/C=C\C[C@@H]1[C@H]2CC[C@H](C2)[C@H]1NS(=O)(=O)c1ccc2oc3ccccc3c2c1				3.5	82	
5.9	> 10000	68	27	COc1cc2c(cc1S(=O)(=O)N[C@@H]1[C@@H]3CC[C@@H](C3)[C@H]1C/C=C\CCCC(=O)O)oc1ccccc12		1.6	6.6	2.2	80	
> 10	1200	120	47	O=C(O)CCC/C=C\C[C@@H]1[C@H]2CC[C@H](C2)[C@H]1NS(=O)(=O)c1ccc2cc(-c3ccccc3)[nH]c2c1				7.2	60	
> 10	380			CC1(C)[C@H]2C[C@H](C/C=C\CCCC(=O)O)[C@@H](NC(=O)c3csc4ccccc34)[C@@H]1C2						
4.5		250	1100	O=C(O)CCC/C=C\C[C@@H]1[C@H]2CC[C@H](C2)[C@H]1NS(=O)(=O)c1ccc2oc3cc([N+](=O)[O-])ccc3c2c1						
3.4	740	> 1000	1300	CC1(C)[C@H]2C[C@H](C/C=C\CCCC(=O)O)[C@@H](NS(=O)(=O)c3ccc(/N=N/c4ccccc4)cc3)[C@@H]1C2						
8.9	670	420	1200	O=C(O)CCC/C=C\C[C@@H]1[C@H]2CC[C@H](C2)[C@H]1NS(=O)(=O)c1ccc2ccccc2c1					54	
5	1100	450	600	O=C(O)CCC/C=C\C[C@@H]1[C@H]2CC[C@H](C2)[C@H]1NS(=O)(=O)c1ccc(-c2ccccc2)cc1						39
> 10	280	250	8.6	O=C(O)CCC/C=C\C[C@@H]1[C@H]2CC[C@H](C2)[C@H]1NS(=O)(=O)c1ccc(C#Cc2ccccc2)cc1					25	
> 10	240	> 1000	780	CC1(C)[C@H]2C[C@H](C/C=C\CCCC(=O)O)[C@@H](NS(=O)(=O)c3ccc4oc5ccccc5c4c3)[C@@H]1C2						

Second part, the compound before the results:

Structure (SMILES)	IC50 (Prostacyclin receptor) [µM]	IC50 (Thromboxane A2 receptor) [nM]	IC50 [3] [nM]	IC50 [7] [nM]	Inhibition (Cavia porcellus [1]) [%]	ED50 (Cavia porcellus [2]) [mg/kg]	ED50 (Cavia porcellus [4]) [mg/kg]	ED50 (Cavia porcellus [5]) [mg/kg]	inhibition in vivo at 1 mg/kg (Cavia porcellus [6]) [%]	inhibition in vivo at 3 mg/kg (Cavia porcellus [8]) [%]
CC1(C)[C@H]2C[C@H](C/C=C\CCCC(=O)O)[C@@H](NC(=O)c3csc4ccc(F)cc34)[C@@H]1C2	> 10	430	1.8		69	3.5	8.9	1		
CC1(C)[C@H]2C[C@H](C/C=C\CCCC(=O)O)[C@@H](NC(=O)c3ccc[nH]3)[C@@H]1C2	> 10	3100	64	32						
O=C(O)CCC/C=C\C[C@@H]1[C@H]2CC[C@H](C2)[C@H]1NC(=O)c1ccc(/N=N/c2ccccc2)cc1	1.4		> 1000	3000						
CC1(C)[C@H]2C[C@H](C/C=C\CCCC(=O)O)[C@@H](NC(=O)c3csc4cc(O)ccc34)[C@@H]1C2	> 10	410								
CC1(C)[C@H]2C[C@H](C/C=C\CCCC(=O)O)[C@@H](NC(=O)c3ccsc3)[C@@H]1C2	> 10	2100	38	1600	15	3.5	9.5	5.1	77	
O=C(O)CCC/C=C\C[C@@H]1[C@H]2CC[C@H](C2)[C@H]1NS(=O)(=O)c1ccc(/N=N/c2ccccc2)cc1	> 10	1300	320	27						
O=C(O)CCC/C=C\C[C@H]1[C@@H]2CC[C@@H](C2)[C@@H]1NS(=O)(=O)c1ccc2ccccc2c1	3.3	0.13	> 1000	4900					6	
O=C(O)CCC/C=C\C[C@@H]1[C@H]2CC[C@H](C2)[C@H]1NS(=O)(=O)c1ccc(Oc2ccccc2)cc1	> 10	1300	780	720					25	
CC1(C)[C@H]2C[C@H](C/C=C\CCCC(=O)O)[C@@H](NC(=O)c3ccc(/N=N/c4ccccc4)cc3)[C@@H]1C2	> 10	150	380	540						
CC1(C)[C@H]2C[C@H](C/C=C\CCCC(=O)O)[C@@H](NC(=O)c3ccccc3)[C@@H]1C2	> 10	810	360	5200						

Reference: ChEMBL document CHEMBL1130354, “Bicyclo[2.2.1]heptane and 6,6-dimethylbicyclo[3.1.1]heptane derivatives: orally active, potent, and selective prostaglandin D2 receptor antagonists” (J Med Chem, 1997)
